H69AR inhibit – growth inhibitors of human H69AR lung tumor cells | viability, % at 10 µM | 85,000 tested, 6% active | H69AR lung tumor viability, ATP luminescence, 72 h; hits give low values | AID 598;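 active = viability at or below 40%; inactive = viability above 40%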;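 note: multidrug resistant small cell line overexpressing MRP-1 efflux transporter; 100% = mean luminescence of untreated control wells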
bCat KO growth – beta-catenin-lacking colon tumor cell growth suppression; viability, % at 10 µM; 140,000 tested, 1.5% active; HCT116 beta-catenin knockout viability, CellTiter-Glo, 60 h; hits give low values; AID 818;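 active = viability at or under a set limit, the compound median less 4 SD, cut at about 6% in these data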;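 note: 0% = Hyamine 1622 control at 20 µM and 100% = untreated cell control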
HCT116 PTEN-null – growth suppressors of cells with PTEN tumor suppressor deletion. HCT116 PTEN-null viability, CellTiter-Glo, 60 h; hits give low values. viability, % at 10 µM. 140,000 tested, 1.2% active. AID 827;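 active = viability at or below a set limit, 4 SD under the median of all tested compounds, cut at about 3.7% in these data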;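 note: PTEN knockout HCT116 line with beta catenin targeted HCT116 as companion control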
Fibroblast inh – blocks proliferation of human lung fibroblasts. viability, % at 10 µM. AID 719. LL 47 human lung fibroblast viability, ATP luminescence; hits give low values. 85,000 tested, 1.1% active;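 active = viability at or below 50% in the single dose screen; inactive = viability above 50%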;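 note: compound exposure lasted 72 h before the ATP readout; 100% = median luminescence of untreated cell-only wells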
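material = human LL 47 lung fibroblast cells | dosing = compounds added from tenfold dosing solution, 0.1% DMSO final | timing = overnight cell rest, 72 h compound treatment at 37 °C | measured by = CellTiter-Glo luminescence measuring cellular ATP | evaluation = % viability versus median cells-only luminescence | control set = cell-only wells, no compound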
HUVEC prolif 384 – human endothelial cell proliferation inhibition; AID 648; HUVEC proliferation, CellTiter-Glo luminescence, 72 h; hits give low values; 86,000 tested, 1.1% active; viability, % at 10 µM (by protocol);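 active = viability at or below 30%; inactive = viability above 30%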;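 note: 100% = median luminescence of DMSO-only cell control wells on each plate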
PTK2B oligo ant – antagonists of human Pyk2 oligomerization. Q14289. Q293 cells, Pyk2 FERM NanoBiT luminescence; hits give low values. z-score (the deposit names both 25 µM and 10 µM). 99,000 tested, 0.83% active;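 active = Z-score of -3 or lower, scaled per plate to the spread of control and sample wells; inactive = z-score above -3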;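 note: negative z-score means lost luminescence so less FERM oligomerization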
Target sequence (Q14289 whole entry, looked up): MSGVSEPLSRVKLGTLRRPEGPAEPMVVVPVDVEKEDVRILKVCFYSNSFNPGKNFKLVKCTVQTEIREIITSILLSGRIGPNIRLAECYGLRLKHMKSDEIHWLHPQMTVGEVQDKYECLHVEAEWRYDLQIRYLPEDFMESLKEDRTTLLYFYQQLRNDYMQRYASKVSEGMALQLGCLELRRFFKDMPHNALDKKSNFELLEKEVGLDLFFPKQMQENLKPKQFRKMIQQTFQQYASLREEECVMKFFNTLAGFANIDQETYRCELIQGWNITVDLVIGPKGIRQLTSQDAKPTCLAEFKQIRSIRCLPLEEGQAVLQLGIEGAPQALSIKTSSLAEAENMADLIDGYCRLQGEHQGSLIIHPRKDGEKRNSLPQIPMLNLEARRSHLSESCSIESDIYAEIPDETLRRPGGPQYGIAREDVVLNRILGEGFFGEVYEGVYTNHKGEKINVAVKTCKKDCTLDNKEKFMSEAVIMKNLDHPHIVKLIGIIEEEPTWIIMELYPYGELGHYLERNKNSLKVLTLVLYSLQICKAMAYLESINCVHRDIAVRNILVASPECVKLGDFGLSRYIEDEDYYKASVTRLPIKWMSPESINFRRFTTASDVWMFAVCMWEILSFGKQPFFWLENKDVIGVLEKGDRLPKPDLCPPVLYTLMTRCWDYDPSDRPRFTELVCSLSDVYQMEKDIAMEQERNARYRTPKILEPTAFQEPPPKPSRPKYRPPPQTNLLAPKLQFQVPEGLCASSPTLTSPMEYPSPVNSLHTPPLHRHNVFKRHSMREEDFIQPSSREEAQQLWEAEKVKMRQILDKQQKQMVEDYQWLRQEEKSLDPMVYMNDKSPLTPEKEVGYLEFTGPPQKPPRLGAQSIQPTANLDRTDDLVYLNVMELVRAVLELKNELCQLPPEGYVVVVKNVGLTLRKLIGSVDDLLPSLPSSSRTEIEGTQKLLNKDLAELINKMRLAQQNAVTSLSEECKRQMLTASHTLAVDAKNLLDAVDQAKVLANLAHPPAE
Starred values were filed as active, the others as inactive; x = no result given. Shown is part of a subset that was picked to be rich in hits.

SMILES	H69AR inhibit	bCat KO growth	HCT116 PTEN-null	Fibroblast inh	HUVEC prolif 384	PTK2B oligo ant
COc1ccccc1Nc1ccc([N+](=O)[O-])cc1N	x	90.3	96.3	x	x	x
NC(=O)CC[C@@H]1NC(=O)[C@@H]2CCCN2C(=O)c2cc([N+](=O)[O-])cc(I)c2NCCCC[C@@H](C(=O)NC(CC(=O)O)C(N)=O)NC1=O (some centres not stated)	x	96.9	101.9	x	x	x
O=C(CSc1ncc(-c2ccc(F)cc2)n1Cc1ccco1)Nc1ccc2c(c1)OCO2	25.3*	64.5	69.1	100.8	63.2	0.17
Cc1cc([N+](=O)[O-])ccc1NC(=S)NC(=O)C(c1ccccc1)c1ccccc1	32.1*	87.2	79.0	93.8	81.4	-0.99
COc1ccc2c(c1)CCc1sc(NC(=O)c3ccco3)nc1-2	77.3	86.0	91.6	117.5	98.1	x
O=C1c2cccc3c([N+](=O)[O-])ccc(c23)C(=O)N1c1ccccn1	x	1.6*	1.4*	x	x	0.03
C#CC[N+](C)(C)CCCCCCCCCCCC	x	1.4*	1.7*	x	x	x
COC(=O)c1cccc(NC(=O)CCSc2ccc(Cl)cc2)c1C	x	84.5	88.2	x	x	1.6
C=CCn1c(=O)c(C(=O)Nc2ccccc2C(=O)OCC)c(O)c2ccccc21	89.8	58.5	56.0	90.7	108.3	-0.06
O=C1OC(c2ccc3c(c2)OCO3)N(C(=O)c2ccc(Cl)c(Cl)c2)c2ccccc21 (configuration not stated)	x	82.9	78.5	x	x	-3.25*
N#Cc1cc([N+](=O)[O-])cnc1Nc1ccccc1	x	101.5	98.7	x	x	x
O=C(CO/N=C/c1cccc([N+](=O)[O-])c1)Nc1ccc2ccccc2c1	68.1	96.0	103.6	107.7	88.6	1.99
CN(C)S(=O)(=O)c1ccc(C(=O)Nc2ccnn2C2CCCCC2)cc1	93.8	82.3	89.5	101.1	106.0	0.86
Cc1sc2ncnc(Sc3nnnn3-c3ccc(Cl)cc3)c2c1C	1.4*	4.9*	4.7	67.1	9.9*	-1.49
Cc1noc2ncnc(Sc3c(Cl)cccc3Cl)c12	15.9*	10.7	8.1	48.8*	51.8	-1.03
N#CCCS(=O)(=O)c1nnnn1-c1ccccc1	0.4*	x	x	66.7	57.6	x
Cc1ccc(S(=O)(=O)N2CCN(S(=O)(=O)N3CCCCC3)CC2)cc1	91.1	105.6	99.3	90.4	89.5	0.11
Cc1cccc(-n2c(=O)[nH]c3c(C(N)=O)nc(-c4ccccc4Cl)nc32)c1	2.5*	1.8*	1.5*	53.2	88.5	x
CSc1nc(N)c2c(C)c(C)sc2n1	x	96.5	107.7	x	x	x
Cc1ccc(S(=O)(=O)C(C#N)c2nc3ccccc3nc2N2CC(C)OC(C)C2)cc1C (configuration not stated)	33.6*	75.7	77.7	98.5	68.0	0.36
O=C(NC1CCCC1)c1sc(=S)n2c1[nH]c(=O)c1ccccc12	22.4*	68.7	68.5	96.3	63.9	-3.14*
CCOC(=O)c1nnc(-c2ccccc2)nc1NCc1ccccc1	x	102.4	99.3	x	x	-2.03
CC(=O)Nc1ccc(-c2nn[nH]n2)cc1Cl	x	106.0	103.9	x	x	-0.37
COc1ccc2cc3c(N)nn(C(=O)Cc4ccccc4OC)c3nc2c1	46.3	19.8	16.6	68.0	28.0*	x
COc1cc(OC)cc(C(=O)Nc2cc(NC(=O)c3ccco3)ccc2OC)c1	36.7*	89.6	87.7	93.8	83.5	-0.81
SMILES	H69AR inhibit	bCat KO growth	HCT116 PTEN-null	Fibroblast inh	HUVEC prolif 384	PTK2B oligo ant
Cc1ccc(CNC(=O)c2ccc(Cl)cc2[N+](=O)[O-])cc1	x	106.0	101.2	x	x	0.35
Cc1cc(Nc2cccc(F)c2)nc(NCc2ccccc2)n1	x	2.9*	1.4*	x	x	x
COc1ccc(C(=O)c2ccc(OC)cc2O)c(O)c1	32.0*	64.1	86.1	88.7	90.2	-1.05
Cn1c(CCN2CCCCC2)nc2cc(NS(=O)(=O)c3ccc(Cl)cc3)ccc21	9.8*	12.7	16.5	100.0	104.1	-1.02
CCCCNS(=O)(=O)c1ccc2nc(-c3cccnc3)cc(C(=O)NC3CC3)c2c1	x	0.3*	0.4*	x	x	x
CCn1c2ccccc2c2nnc(SCc3cc(=O)n4ccsc4n3)nc21	77.3	x	x	83.0	99.9	x
N#C/C(=C/c1ccc(Sc2nc3ccccc3[nH]2)o1)c1cccc(Br)c1	65.5	54.7	27.1	89.7	51.9	-3.11*
O=C(CN1CCN(S(=O)(=O)c2ccc(Br)cc2)CC1)N/N=C/c1ccco1	x	80.2	93.2	x	x	x
Cc1[nH]n2c(=O)c3c(nc2c1-c1ccc(Cl)cc1)CCC3	25.9*	14.7	16.3	72.6	45.2	0.06
O=C1c2cccc3c([N+](=O)[O-])ccc(c23)C(=O)N1c1nccs1	0.8*	1.5*	1.5*	23.4*	2.0*	-1.35
COc1ccc(CCN2C(=O)c3[nH]nc(-c4ccccc4O)c3C2c2cccc(O)c2)cc1OC (configuration not stated)	84.2	83.1	74.0	93.7	97.0	-3.78*
COc1ccc(NS(=O)(=O)c2c(C)cc(C)cc2C)cc1	16.1*	73.7	80.6	100.6	91.0	-0.65
S=C(NC1CCCCC1)N1CCN(C/C=C/c2ccccc2)CC1	x	87.5	86.0	x	x	x
COc1ccc(CNC(=O)Cn2nnc(-c3ccc(NC(=O)C4CCCCC4)cc3)n2)cc1	x	72.8	76.0	x	x	x
CCCn1c(=O)c(C(=O)Nc2nnc(CC)s2)c(O)c2ccccc21	23.3*	x	x	98.6	109.8	x
O=C(Cn1nc(Cl)nc1Cl)c1ccc2c(c1)OCCO2	38.4*	79.7	95.1	95.8	82.7	0.33
N#Cc1ccc(NC(=O)COC(=O)CCNS(=O)(=O)c2ccccc2)cc1	x	97.3	105.3	x	x	x
CN=C(Nc1cccc(OC)c1)SC1CC(=O)N(c2ccc(C(=O)O)cc2)C1=O (configuration not stated)	x	92.2	103.0	x	x	1.17
O=C(NCc1ccc(F)cc1)C(=O)NCC1OCCN1S(=O)(=O)c1cccs1 (configuration not stated)	x	93.3	91.7	x	x	x
Cc1cc(C)n(-c2nc(NCCO)c3c4c(sc3n2)CCCC4)n1	11.0*	14.7	25.2	84.5	78.4	1.05
C=CCNc1nc(N2CCCC2)nc2ccccc12	60.7	46.0	39.5	89.9	91.0	1.17
Cc1onc(-c2c(Cl)cccc2Cl)c1C(=O)NCc1cccs1	x	87.0	80.9	x	x	x
N#C/C(=C\c1ccccc1)c1nc2ncccc2[nH]1	x	97.4	94.8	x	x	-0.23
CCCOc1ccc(S(=O)(=O)NNC(=O)c2cc3ccccc3o2)cc1	x	98.5	103.8	x	x	x

Screening results from PubChem BioAssay.
